# Experiments:
# [1] = tested on: RbAp48 mutants (E126A/E179A; E231A/D248A/N277A/E319A); assay: Pulldown of in vitro translated 35S-labeled mutant RbAp48 by biotinylated FOG-1-; assay type: binding
# How it was run: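 ³⁵S-labeled RbAp48 mutants made by coupled in vitro transcription/translation in rabbit reticulocyte lysate. About 10 μg biotinylated FOG-1-(1–15) on high-capacity streptavidin beads, in Tris pH 7.4, 300 mm NaCl, 0.5% IGEPAL and EDTA-free protease inhibitor. Lysate (15 μl, plus 45 μl ³⁵S-MTA-1 where stated) with 250 μl beads, 1 h, 4 °C. Bare-bead control; 10% input. Five washes; SDS-PAGE and autoradiography.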
# RbAp48 [2] = details: RbAp48 expressed in a reticulocyte lysate; cited from earlier work
# RbAp48 [3] = assay: Binding of MBD3 N-terminal peptide to RbAp48; details: data not shown
substance,measurement,setting,value
"FOG-1-(1–15): chemically synthesized peptide, the 15 N-terminal amino acids of FOG-1",pulldown of E126A/E179A mutant RbAp48 in the presence of MTA-1,"[1]; 45 μl lysate with 35S-labeled MTA-1 added, Fig. 5B lane 10",could be recruited
same,interaction with RbAp48 in GST pulldown assays,RbAp48 [2],can interact
MERKRWECPALPQGW [N-terminal peptide derived from MBD3],binding to RbAp48,RbAp48 [3],does not bind measurably
"biotinylated FOG-1-(1–15): FOG-1-(1–15) peptide bearing an N-terminal biotin tag, immobilized on streptavidin","pulldown of quadruple-point mutant RbAp48 (Glu-231, Asp-248, Asn-277, Glu-319)","[1]; biotinylated peptide on streptavidin beads, Fig. 5A",disrupts binding
